# In ChEMBL document CHEMBL3102710, “Design, synthesis, and evaluation of fimbrolide-nitric oxide donor hybrids as antimicrobial agents” (J Med Chem, 2013):
# Active and inactive are the calls of the source. Unless noted, no cut-off for these calls is given here.
# Key:
# [1] = Induction of nitric oxide release in PBS buffer supplemented with L-cysteine, xanthine, xanthine oxidase assessed as nitrite release at 250 to 500 uM after 24 hrs by Griess assay; type: physicochemical
# How it was run: (§1)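 Total NO release was quantified as nitrite with Griess reagent, which detects nitrite at ≥1 μM. Because of that limit, compounds were added at 250 μM and 500 μM.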
# [2] = tested on: Pseudomonas aeruginosa; experiment: Antibacterial activity against Pseudomonas aeruginosa PAO1 MH602 harboring lasB promoter fused with GFP-ASV assessed as growth inhibition at 88 uM measured every 30 mins by GFP-ASV reporter gene assay; type: organism-based; conditions: pseudomonas aeruginosa, in vivo, 0.5 h, 88 µM
# How it was run: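 Cell growth of the PAO1 PlasB::gfp(ASV) reporter strain tracked as OD600 every half hour during compound incubation, alongside GFP readings. Growth is compared against the untreated control.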
# [3] = Inhibition of quorum sensing system in Pseudomonas aeruginosa PAO1 MH602 harboring lasB promoter fused with GFP-ASV assessed as reduction in GFP-ASV reporter protein expression measured every 30 mins
# How it was run: (§2)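 P. aeruginosa PAO1 carrying a PlasB::gfp(ASV) fusion plasmid, which makes its own AHL signals, incubated with compounds at 88.8, 29.6, 9.9, 3.3 or 1.0 μM. GFP fluorescence (RFU) read every half hour. Percent QS inhibition is the percent RFU difference between sample and untreated control, taken at the time point when control fluorescence peaks.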
# [4] = Inhibition of quorum sensing system in Pseudomonas aeruginosa PAO1 MH602 harboring lasB promoter fused with GFP-ASV assessed as reduction in GFP-ASV reporter protein expression at 3.2 uM measured every 30 mins relative to control; how it was run: as §2
# [5] = Inhibition of quorum sensing system in Pseudomonas aeruginosa PAO1 MH602 harboring lasB promoter fused with GFP-ASV assessed as reduction in GFP-ASV reporter protein expression at 9.8 uM measured every 30 mins relative to control; how it was run: as §2
# [6] = Inhibition of quorum sensing system in Pseudomonas aeruginosa PAO1 MH602 harboring lasB promoter fused with GFP-ASV assessed as reduction in GFP-ASV reporter protein expression at 29 uM measured every 30 mins relative to control; how it was run: as §2
# [7] = Inhibition of quorum sensing system in Pseudomonas aeruginosa PAO1 MH602 harboring lasB promoter fused with GFP-ASV assessed as reduction in GFP-ASV reporter protein expression at 88 uM measured every 30 mins relative to control; how it was run: as §2
# [8] = Inhibition of quorum sensing system in Pseudomonas aeruginosa PAO1 MH602 harboring lasB promoter fused with GFP-ASV assessed as reduction in GFP-ASV reporter protein expression at 266 uM measured every 30 mins relative to control
# [9] = tested on: Pseudomonas aeruginosa; experiment: Antibacterial activity against Pseudomonas aeruginosa PAO1 assessed as inhibition of biofilm formation at 150 uM after 6 hrs by crystal violet staining assay relative to control; type: functional; conditions: for inhibition at 150 µM: PAO1, 6 h
# [10] = tested on: Pseudomonas aeruginosa; experiment: Antibacterial activity against Pseudomonas aeruginosa assessed as growth inhibition at 500 uM after 2 hrs by GFP reporter gene assay; type: organism-based; conditions: in vivo
# [11] = tested on: Pseudomonas aeruginosa; experiment: Induction of nitric oxide-dependent nirS gene expression in Pseudomonas aeruginosa at 500 uM incubated for 2 hrs under dark condition by GFP reporter gene assay relative to untreated control; type: functional
# [12] = Induction of nitric oxide release in PBS buffer supplemented with L-cysteine, xanthine, xanthine oxidase assessed as nitrite release at 500 uM after 1 hr by Griess assay; type: physicochemical; how it was run: as §1
SMILES,Activity [1],Activity [2],inhibition [3],inhibition [4],inhibition [5],inhibition [6],inhibition [7],inhibition [8] [%],inhibition [9],Activity [10],Activity [11],Activity [12] [µM],inhibition at 150 µM [9] [%],fold change (FC) [11]
CCCCCCCCCCCC(OC(=O)CC(=O)N1CCN(/[N+]([O-])=N/OC)CC1)C1=CC(=C(Br)Br)OC1=O (stereo not given),Not Active,Non-toxic,Dose-dependent effect,inactive,inactive,inactive,inactive,40.9,inactive,,,,,
CCCCCCCCCCCC(O[N+](=O)[O-])C1=CC(=C(Br)Br)OC1=O (stereo not given),,Non-toxic,Dose-dependent effect,inactive,inactive,inactive,29%,67.3,,Non-toxic,inactive,17.9,73,
CCCC(OC(=O)CO[N+](=O)[O-])C1=CC(=C(Br)Br)OC1=O (stereo not given),,Non-toxic,Dose-dependent effect,inactive,23.2%,49.6%,72.9%,88,,Non-toxic,,29,61,2.5
CCCC(OC(=O)CO/N=[N+](\[O-])N1CCN(C(=O)OCC)CC1)C1=CC(=C(Br)Br)OC1=O (stereo not given),Not Active,Non-toxic,Dose-dependent effect,inactive,4%,22.8%,41.5%,65.9,inactive,,,,,
